Legend:
[1] = system: Mus musculus; experiment: Percent plasma glucose concentration of drug treated mice (ob/ob) relative to vehicle control animals following 75 mg/kg administration.; format: functional
How it was run: (§1)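 Female ob/ob mice, 10 weeks old, fed ad libitum, in groups of 7–11. Dosed po once daily for 4 days in 0.5% methyl cellulose vehicle. Decapitated the next morning; 0.1 mL blood into saline with Trasylol and EDTA; plasma glucose by autoanalyzer. Reciprocal-transformed (y = 160/x) harmonic mean given as % of vehicle. Bonferroni-adjusted comparisons.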

[2] = organism: Mus musculus; experiment: Percent plasma glucose concentration of drug treated mice (ob/ob) relative to vehicle control animals; format: functional; how it was run: as §1

Structure (SMILES)	Activity [1]	Activity [2]
FC(F)(F)C(F)(F)C(F)(F)CNc1ccc(Cc2nn[nH]n2)cc1	99%	
O=C(Nc1ccc(Cc2nnn[nH]2)cc1)C(F)(F)C(F)(F)C(F)(F)C(F)(F)C(F)(F)C(F)(F)C(F)(F)C(F)(F)F		63%
O=C(N(Cc1ccccc1)c1cccc(Cc2nn[nH]n2)c1)C(F)(F)C(F)(F)C(F)(F)F		78%
O=C(N1CCc2ccccc2C1)C(F)(F)C(F)(F)C(F)(F)C(F)(F)C(F)(F)C(F)(F)C(F)(F)F		87%
O=C(Nc1ccc(-c2nn[nH]n2)cc1)C(F)(F)C(F)(F)C(F)(F)F	75%	
O=C(NCCc1ccccn1)C(F)(F)C(F)(F)C(F)(F)C(F)(F)C(F)(F)C(F)(F)C(F)(F)F		63%
CC1(COc2ccc(CC3SC(=O)NC3=O)cc2)CCCCC1 (stereo unspecified) [CIGLITAZONE]		70%
CCNS(=O)(=O)C(F)(F)C(F)(F)C(F)(F)C(F)(F)C(F)(F)C(F)(F)C(F)(F)C(F)(F)F [SULFLURAMID]		90%
O=C(O)C(F)(F)C(F)(F)C(F)(F)C(F)(F)C(F)(F)C(F)(F)C(F)(F)C(F)(F)F	124%	
CCCCCCCCCCCCCCCCCC(=O)Nc1ccc(Cc2nn[nH]n2)cc1		108%
O=C(Nc1ccc(Cc2nn[nH]n2)cc1)c1ccc(C(F)(F)F)cc1	130%	
O=C(Nc1ccc(Cc2nn[nH]n2)cc1)c1c(F)c(F)c(F)c(F)c1F		75%
O=C(NCC(F)(F)C(F)(F)C(F)(F)F)c1ccc(Cc2nn[nH]n2)cc1		90%
COc1ccc2c(c1)CCCN2C(=O)C(F)(F)C(F)(F)C(F)(F)C(F)(F)C(F)(F)C(F)(F)C(F)(F)F		132%
O=C(NCCCCCc1nn[n-]n1)C(F)(F)C(F)(F)C(F)(F)C(F)(F)C(F)(F)C(F)(F)C(F)(F)C(F)(F)F.[Na+]		62%
O=C(Nc1ccc(Cc2nnn[nH]2)cc1)C(F)(F)C(F)(F)F		86%
CCOC(=O)C(F)(F)C(F)(F)C(F)(F)C(F)(F)C(F)(F)C(F)(F)C(F)(F)F		72%
O=C(Nc1ccccc1O)C(F)(F)C(F)(F)C(F)(F)C(F)(F)C(F)(F)C(F)(F)C(F)(F)F		85%
O=C(O)C(F)(F)C(F)(F)C(F)(F)F		101%
O=C(NCc1ccccc1)C(F)(F)C(F)(F)C(F)(F)C(F)(F)C(F)(F)C(F)(F)C(F)(F)F		106%
O=C(Nc1ncccn1)C(F)(F)C(F)(F)C(F)(F)C(F)(F)C(F)(F)C(F)(F)C(F)(F)F		49%
O=C(Nc1ccccc1Cc1nn[nH]n1)C(F)(F)C(F)(F)C(F)(F)F		91%
O=C(Nc1ccccc1Cc1nn[n-]n1)C(F)(F)C(F)(F)C(F)(F)F.[Na+]		84%
O=C(Nc1ccccc1)C(F)(F)C(F)(F)C(F)(F)C(F)(F)C(F)(F)C(F)(F)C(F)(F)F		74%
NC(=O)C(F)(F)C(F)(F)C(F)(F)C(F)(F)C(F)(F)C(F)(F)C(F)(F)F		65%
Cc1ccc(NC(=O)C(F)(F)C(F)(F)C(F)(F)C(F)(F)C(F)(F)C(F)(F)C(F)(F)F)cc1	58%	

Structure (SMILES)	Activity [1]	Activity [2]
O=C(Nc1ccc(Cc2nn[nH]n2)cc1)C(F)(F)C(F)(F)C(F)(F)F		96%
O=C(Nc1cccc2ncccc12)C(F)(F)C(F)(F)C(F)(F)C(F)(F)C(F)(F)C(F)(F)C(F)(F)F		64%
O=C(Nc1ccc(Cc2nnn[nH]2)cc1)C(F)(F)C(F)(F)C(F)(F)C(F)(F)C(F)(F)C(F)(F)C(F)(F)C(F)F		65%
CCCC(=O)Nc1ccc(Cc2nn[nH]n2)cc1	108%	
O=C(Nc1ccc(CCCc2nn[nH]n2)cc1)C(F)(F)C(F)(F)C(F)(F)F		72%
O=C(Nc1ccc(Cc2nnn[nH]2)cc1)C(F)(F)C(F)(F)C(F)(F)C(F)(F)C(F)(F)C(F)(F)F		93%
O=C(Nc1ccc(Cc2nn[nH]n2)cc1)c1cc(C(F)(F)F)cc(C(F)(F)F)c1		82%
OCC(F)(F)C(F)(F)C(F)(F)C(F)(F)C(F)(F)C(F)(F)C(F)F		67%
O=C(Nc1ccc(F)cc1)C(F)(F)C(F)(F)C(F)(F)C(F)(F)C(F)(F)C(F)(F)C(F)(F)F		91%
O=C(NCCCCCc1nnn[nH]1)C(F)(F)F		95%
O=C(O)C(F)(F)C(F)(F)C(F)(F)C(F)(F)C(F)(F)C(F)(F)C(F)(F)F		60%
O=C(Nc1cccc(Cc2nn[nH]n2)c1)C(F)(F)C(F)(F)C(F)(F)F		86%
O=C(Nc1cccnc1)C(F)(F)C(F)(F)C(F)(F)C(F)(F)C(F)(F)C(F)(F)C(F)(F)F		74%
O=C(Nc1ccc(-c2nn[nH]n2)cc1)C(F)(F)C(F)(F)C(F)(F)C(F)(F)C(F)(F)C(F)(F)C(F)(F)F		82%
O=C(Nc1ccc(Cc2nnn[nH]2)cc1)C(F)(F)C(F)(F)C(F)(F)C(F)(F)C(F)(F)C(F)(F)C(F)(F)C(F)(F)C(F)(F)F		71%
O=C(Nc1ccc(CCc2nn[nH]n2)cc1)C(F)(F)C(F)(F)C(F)(F)F		76%
NCC(F)(F)C(F)(F)C(F)(F)C(F)(F)C(F)(F)C(F)(F)C(F)(F)F		84%
O=C(Nc1ccc(CCCc2nn[nH]n2)cc1)C(F)(F)C(F)(F)C(F)(F)C(F)(F)C(F)(F)C(F)(F)C(F)(F)F		63%
O=C(Nc1ccccn1)C(F)(F)C(F)(F)C(F)(F)C(F)(F)C(F)(F)C(F)(F)C(F)(F)F		56%
O=C(NO)C(F)(F)C(F)(F)C(F)(F)C(F)(F)C(F)(F)C(F)(F)C(F)(F)F		52%
O=C(Nc1ccc(Cc2nnn[nH]2)cc1)C(F)(F)C(F)(F)C(F)(F)C(F)(F)C(F)(F)C(F)(F)C(F)(F)C(F)(F)C(F)(F)C(F)F		62%
O=C(N1CCCc2ccccc21)C(F)(F)C(F)(F)C(F)(F)C(F)(F)C(F)(F)C(F)(F)C(F)(F)F		115%
O=C(CCC(F)(F)F)Nc1ccc(Cc2nn[nH]n2)cc1	104%	
O=C(Nc1ccc(Cc2nnnn2Cc2ccccc2)cc1)C(F)(F)C(F)(F)C(F)(F)C(F)(F)C(F)(F)C(F)(F)C(F)(F)F		82%
O=C(Nc1ccc(Cc2nn[n-]n2)cc1)C(F)(F)C(F)(F)C(F)(F)C(F)(F)C(F)(F)C(F)(F)C(F)(F)F.[Na+]		55%
O=C(Nc1ccc(Cc2nnn[nH]2)cc1)C(F)(F)F		104%

Structure (SMILES)	Activity [1]	Activity [2]
CN(C(=O)C(F)(F)C(F)(F)C(F)(F)C(F)(F)C(F)(F)C(F)(F)C(F)(F)F)c1ccc(Cc2nnn(C)n2)cc1		70%
O=C(NCCCCCc1nn[nH]n1)C(F)(F)C(F)(F)C(F)(F)C(F)(F)C(F)(F)C(F)(F)C(F)(F)C(F)(F)F		57%
O=C(Nc1ccc(Cc2nnn[nH]2)cc1)C(F)(F)C(F)(F)C(F)(F)C(F)(F)F		92%
O=C(NCCc1nnn[nH]1)C(F)(F)C(F)(F)C(F)(F)C(F)(F)C(F)(F)C(F)(F)C(F)(F)C(F)(F)F		65%
O=C(NCCCCCc1nn[n-]n1)C(F)(F)C(F)(F)C(F)(F)C(F)(F)C(F)(F)C(F)(F)C(F)(F)F.[Na+]		48%
O=C(NCCCCCc1nn[nH]n1)C(F)(F)C(F)(F)C(F)(F)C(F)(F)C(F)(F)C(F)(F)C(F)(F)F		54%
O=C(Nc1nn[nH]n1)C(F)(F)C(F)(F)C(F)(F)C(F)(F)C(F)(F)C(F)(F)C(F)(F)F		64%
O=C(NCCCCCc1nnn[nH]1)C(F)(F)C(F)(F)C(F)(F)F		91%
CCCCCCCCC(=O)NCCCCCc1nnn[nH]1		100%
O=C(Nc1cccc(Cc2nn[nH]n2)c1)C(F)(F)C(F)(F)C(F)(F)C(F)(F)C(F)(F)C(F)(F)C(F)(F)F		60%
O=C(O)C(F)(F)C(F)(F)C(F)(F)C(F)(F)C(F)(F)C(F)(F)F	107%	
Cc1csc(=N)n1C(=O)C(F)(F)C(F)(F)C(F)(F)C(F)(F)C(F)(F)C(F)(F)C(F)(F)F		94%
O=C(Nc1ccc(CCc2nn[nH]n2)cc1)C(F)(F)C(F)(F)C(F)(F)C(F)(F)C(F)(F)C(F)(F)C(F)(F)F		119%
O=C(NCC(F)(F)C(F)(F)C(F)(F)F)c1cccc(Cc2nn[nH]n2)c1		93%
FC(F)C(F)(F)C(F)(F)C(F)(F)C(F)(F)C(F)(F)C(F)(F)F	90%	
O=C(Nc1cccc(Cc2nn[n-]n2)c1)C(F)(F)C(F)(F)C(F)(F)F.[Na+]		71%
O=C(O)C(F)(F)C(F)(F)C(F)(F)C(F)(F)F	133%	
O=C(Nc1ccc(CCCCc2nn[nH]n2)cc1)C(F)(F)C(F)(F)C(F)(F)C(F)(F)C(F)(F)C(F)(F)C(F)(F)F		73%
COC(=O)NCC(F)(F)C(F)(F)C(F)(F)C(F)(F)C(F)(F)C(F)(F)C(F)(F)F	57%	
CCCCNC(=O)C(F)(F)C(F)(F)C(F)(F)C(F)(F)C(F)(F)C(F)(F)C(F)(F)F	70%	
N#CCc1ccc(NC(=O)C(F)(F)C(F)(F)C(F)(F)C(F)(F)C(F)(F)C(F)(F)C(F)(F)F)cc1	69%	
O=C(N1CCN(c2ccccn2)CC1)C(F)(F)C(F)(F)C(F)(F)C(F)(F)C(F)(F)C(F)(F)C(F)(F)F		76%
O=C(Nc1ccccc1Cc1nn[nH]n1)C(F)(F)C(F)(F)C(F)(F)C(F)(F)C(F)(F)C(F)(F)C(F)(F)F		66%
OC(c1ccccc1)C(F)(F)C(F)(F)C(F)(F)C(F)(F)C(F)(F)C(F)(F)C(F)(F)C(F)(F)F (stereo unspecified)	64%	
